E-selectin induc: E-selectin induction in HUVECs, primary screen, imaging, HUVEC, immunofluorescence imaging, single point | 260,000 tested, 0.37% active | normalized: neutral wells 0, TNF-alpha wells 100 | activation, % at 7.58 µM | AID 686992, 2013;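 active = mean E-selectin-positive cell signal at least 10% of the positive control, reached in at least 60% of replicates, without over 20% cell loss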
Target sequence (P16581 whole entry, looked up): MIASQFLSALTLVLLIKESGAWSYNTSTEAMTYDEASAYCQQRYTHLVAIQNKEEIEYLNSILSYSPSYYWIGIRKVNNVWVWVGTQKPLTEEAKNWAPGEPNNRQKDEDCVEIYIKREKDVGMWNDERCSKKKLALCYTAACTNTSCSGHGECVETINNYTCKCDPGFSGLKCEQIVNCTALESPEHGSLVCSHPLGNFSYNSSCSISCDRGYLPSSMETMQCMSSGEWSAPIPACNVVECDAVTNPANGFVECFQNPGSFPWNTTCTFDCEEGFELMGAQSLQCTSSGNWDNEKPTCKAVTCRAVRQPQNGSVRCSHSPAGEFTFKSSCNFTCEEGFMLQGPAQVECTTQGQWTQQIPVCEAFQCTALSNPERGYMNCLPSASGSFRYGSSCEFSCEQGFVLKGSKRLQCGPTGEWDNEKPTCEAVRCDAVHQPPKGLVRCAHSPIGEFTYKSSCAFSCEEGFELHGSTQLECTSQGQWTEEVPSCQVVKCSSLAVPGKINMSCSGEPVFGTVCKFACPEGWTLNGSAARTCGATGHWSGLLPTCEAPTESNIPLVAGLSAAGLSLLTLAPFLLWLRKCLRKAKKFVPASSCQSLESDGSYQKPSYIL
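Test system – human umbilical vein endothelial cells (HUVEC), E-selectin induction · Input – 3,000 HUVEC seeded per well · Buffer or medium – EGM-2, gelatin · Compound dosing – single-point compound dose · Detection – immunofluorescence imaging · Measure – percent E-selectin-positive cells · Controls – TNF-alpha high, DMSO low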
S100A4 MyoIIA: inhibitors of S100A4-myosin IIA peptide binding, primary screen, biochemical, fluorescence polarization, TAMRA-MyoIIA peptide | inhibition, % at 10.7 µM | Protein S100-A4 (Homo sapiens), P26447 | AID 652163, 2013 | 360,000 tested, 0.14% active;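 active = mean inhibition of at least 70% across replicates, with every replicate also reaching that level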
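Assay system: human S100A4 monomer with TAMRA-labelled myosin IIA peptide / Buffer or medium: Calcium-containing HEPES buffer, pH 7.2 / Reagent: TAMRA-labelled myosin IIA heavy-chain peptide probe, 5 nM / Compound: one dose per compound / Timing: polarization read 5 min after assay mix addition, stable 5–60 min / Benchmarks: neutral control DMSO, positive control TFP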
miR-122 sensor: miR-122 Renilla sensor signal increase in Huh7, primary screen, miR-122 inhibitor project, cell-based, single point, plate reader | 340,000 tested, 0.3% active | activation (reporter increase), % at 12.5 µM | Huh7 miR-122 Renilla luciferase sensor, 48 h; neutral wells = 0, positive control = 100;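 active = mean replicate activation score at least 90 and every replicate individually at or above 90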;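 also: higher luciferase means less miR-122 activity so hits act as miR-122 inhibitors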
FGF22 binding: binders of human FGF22 protein, primary screen, FGF22 synaptogenesis inhibitor project, biophysical, thermal shift, single point; 340,000 tested, 1.5% active; AID 651658, 2012; activity (Tm shift, normalised), % at 9.99 µM; Fibroblast growth factor 22 (Homo sapiens), Q9HCT0; recombinant FGF22 thermal shift, SYPRO orange fluorescence; percent of sucrose octasulfate shift, DMSO zero;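 active = mean Tm shift, scaled 0 neutral to 100 positive control, at about 1.3% or above, every replicate too, limit read from the data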
SIRT5 block: SIRT5 desuccinylase inhibitors, primary screen, biochemical, fluorescence imaging, single point, set 5. 330,000 tested, 1.1% active. Purified SirT5, succinyl-peptide AMC, trypsin-coupled fluorescence. AID 652115, 2013. inhibition, % at 15 µM; in the data active = inhibition above about 15%
Active calls of the source: *; . = no result shown; [ ] = dose if it differs, or a comment. A selection: hits, their analogues and other compounds. The true share with any hit is near 2.5%.

SMILES | E-selectin induc | S100A4 MyoIIA | miR-122 sensor | FGF22 binding | SIRT5 block
COc1ccc(NC(=O)N(C)C[C@H]2OCCCC[C@H](C)Oc3ccc(NS(=O)(=O)c4c(C)noc4C)cc3C(=O)N([C@@H](C)CO)C[C@H]2C)cc1 | 0 | . | -9[16.7 µM] | 0 | .
NC(=O)[C@@H]1CCCN1Cc1nc(-c2ccc(C(F)(F)F)cc2)no1 | 0 | 0 | . | 43* | 2
O=C1CN(C(=O)/C=C/c2ccc(Cl)cc2)c2ccccc2N1 | . | -11 | . | 0 | 0
CN1CCN(C(=O)C[C@@H]2CC[C@@H]3[C@H](COC[C@H](O)CN3C(=O)C3CC3)O2)CC1 | 0 | -4 | -4[16.7 µM] | 0 | 1
COc1ccccc1NC(=O)N1C[C@@H]2N[C@H](C1)C2c1ccc(-c2cccc(C(=O)N(C)C)c2)cc1 (stereo not given in full) | -1 | 0 | . | . | 0
C[C@@H]1CN([C@H](C)CO)C(=O)Cc2cc(NC(=O)Nc3cccc4ccccc34)ccc2O[C@@H]1CN(C)C(=O)Nc1cccc2ccccc12 | 1 | -6 | 99*[16.7 µM] | 0 | 16*
COc1ccc(S(=O)(=O)NN(C)C(=O)c2nn(-c3ccccc3)ccc2=O)cc1 | 27* | -3 | -1 | 0 | 1
C[C@@H]1CN([C@H](C)CO)C(=O)Cc2cc(NS(=O)(=O)c3cn(C)cn3)ccc2O[C@H]1CN(C)CC1CCCCC1 | 0 | -2 | -6[16.7 µM] | . | -4
Cc1ccc(NC(=O)c2n[nH]c(=O)c3ccccc23)cc1S(=O)(=O)N1CCOCC1 | 0 | 1 | . | 43* | .
C[C@@H]1CN([C@@H](C)CO)S(=O)(=O)c2ccc(C3=CCCC3)cc2O[C@@H]1CN(C)C | 0 | 11 | 8[16.7 µM] | 0 | 5
CCCC(=O)Nc1ccc2c(c1)OC[C@@H](C)N(C(=O)c1cnccn1)C[C@@H](C)[C@H](OC)CN(C)C2=O | 0 | 142* | . | 0 | -4
COCCNC(=O)COc1ncnc2scc(-c3ccc(F)cc3)c12 | . | -5 | -6 | 43* | -5
Cc1ccc(OC(C)C(=O)Nc2ccncc2)cc1 (stereo not given) | 0 | -7 | -5 | 0 | 1
CCN1[C@H](C(=O)NCCCN(C)C)[C@@H](CO)[C@@H]2Cn3c(ccc(-c4cccc(F)c4)c3=O)[C@@H]21 | 0 | 14 | . | . | -1
O=C(NCc1ccccc1)c1sc(=S)n2c1[nH]c(=O)c1ccccc12 | -1 | . | -4 | . | .
Cc1ccccc1CC1(CO)CCCN(Cc2c(C)nn(C)c2Cl)C1 (stereo not given) | . | -23 | . | 44* | 1
COc1ccc(CN(CCN2CCOCC2)C(=O)c2c(F)cccc2F)cc1OC | . | 3 | -4 | 0 | 17*
CO[C@@H]1CN(C)C(=O)c2cc(NS(=O)(=O)CC(F)(F)F)ccc2OC[C@@H](C)N(C)C[C@H]1C | 0 | 106* | 4[16.7 µM] | 0 | 0
O=C(CSc1ccsc1[N+](=O)[O-])NCc1ccccc1 | 0 | 104* | 7 | 0 | 2
Cc1ccc(S(=O)(=O)Nc2ccc3c(c2)C(=O)N([C@@H](C)CO)C[C@H](C)[C@H](CN(C)S(=O)(=O)c2ccccc2)OCCCC[C@H](C)O3)cc1 | 0 | -18 | -6[16.7 µM] | . | 9
Cc1cc(C)c(OCCOCCN(C)C)c(Br)c1 | 0 | -3 | . | 0 | -3
COc1ccccc1Cc1c(-c2cccc(Br)c2)nc2c(C)cc(Br)cn12 | 4 | -6 | 9 | 0 | 19*
O=C1c2[nH]nc(-c3ccccc3)c2C(c2ccccc2)N1c1ccccc1 (stereo not given) | 1 | -2 | . | 43* | .

High-throughput results as filed in PubChem BioAssay.
